B1: tRNA (parent)
chain: GUUCCGUUGGCGUAAUGGUAACGCGUCUCCCUCCUAAGGAGAAGACUGCGGGUUCGAGUCCCGUACGGAACG

This sample holds only a part of the variants without activity.

This data set covers variants of B1. In words: yeast fitness relative to wild type (ratio to wild type); higher = fitter; tRNA-Arg(CCU), competitive growth, 37 C, YPD. In outline:
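Genotype frequency changes were the basis for Darwinian fitness relative to wild type. The frequencies came from 100-nucleotide paired-end sequencing of gene amplicons from the start population and each end population of pooled yeast strains with tRNA-Arg(CCU) gene variants at the native locus. Competition ran in YPD at 37°C for 24 hours in six replicates, genotypes needed ≥ 100 starting reads, and estimates < 0.5 were set to 0.5.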
Consider GUUCCGUUGGCGUGAUGGUAACGCGUCUCCCUCCUAAGGAGCAGACUGCGGGUUCGAGUCCAGUACGGAACG, for which the yeast fitness was at most 0.5.
The same measure for GUUCCGUUGGCGUGAUGGUAACGCGUCUCCCUCCUAAGGAGUAGACUGCGGGUUCGAGUCCCGUACGCAACG: at most 0.5; for GUUCCGUUGGCGUGAUGGUAAGGCGUCUCCCUCCUAAGGAGAAGACUGCGGGUUCGAGUCCCGUACGGAACG: 0.806; for GUUCCGUUGGCGUGAUGGUAACGUGUCUCUCUCCUAAGGAGAAGACUGCGGGUUCGAGUACCGUACGGAACG: at most 0.5.
Under GUUCCGUUGGCGUGAUGGUAACGCGUCUCCCUCCUAAGGGGAAGACCGCGGGUUCGAGUCCCGUACGGAACG stands 0.551; under GUUCCGUUGGCGUGAUGGUAACGUGUCUCCCUCCUAAGGAGACGACUGCGGGUUCGAGUCCCGUACGGAUCG, at most 0.5.
Under GUUCCGUUGGCGUGAUGGUAACGGGUCUCCUUCCUAAGGAGAAGACUGCGGGUUGGAGUCCCCUACGGAACG stands at most 0.5; under GUUCCGUUGGCGUGAUGGUAACGCGUCUCCCUCCUUAGGAGAAGACUGCAGGUUCGAGUCCGGUACGGAACG, at most 0.5.
Take GUUCCGUUGGCGUGAUGGUAAGGCGUCUCGCUCCUAAGGAGAAGACUGCGGGUUCGAGUCCCGUACGAAACG: the yeast fitness was at most 0.5.
For GUUCCGUUGGCGUGAUGGUAACGGGUCUCCUUCCUAAGGAGAAGACUGCGGGUUCGAGUCCCGUACGAAACG, the yeast fitness was at most 0.5.
Consider GUUCCGUUGGCGUGAUGGUAAUGCGUCUCCCUCCUAGGGAGAAGACUGCGGGUUCGAGUCCCGUACGGACCG, for which the yeast fitness is at most 0.5.
With GUUCCGUUGGCGUGAUGGUAAGGCGCCUCCGUCCUAAGGAGAAGACUGCGGGUUCGAGUCCCGUACGGAACG, the yeast fitness turned out to be 0.615.
The same measure for GUUCCGUUGGCGUGAUGGUAACGCGUCUCCCUCCUUAGGAGAAGACUGCGGGUUCGAGUCCCGUACGGAACG: 0.658; for GUUCCGUUGGCGUGAUGGUAACGCGUCUCCCUCCUCAGGAGAAGACUGCGGGUUCGAGUCCCGUACGGAACG: 0.561; for GUUCCGUUGGCGUGAUGGUAAGGCGUCACCGUCCUAAGGAGAAGACUGCGGGUUAGAGUCCCGUACGCAACG: at most 0.5.
Under GUUCCGUUGGCGUGAUGGUAACGCGUCUCCCUCCUUAGGAGAAGAAUGCGAGUUCGAGUCCCGUACGGAACG stands at most 0.5.
The same measure for GUUCCGUUGGCGUGAUGGUAGCGCGUCUCCCUUCUAAGGAGACGACUGCGGGUUCGAGUCCCGUACGGAACG: at most 0.5; for GUUCCGUUGGCGUGAUGGUAAUGCGUCUACCUCCUAAGGAGAAGACUGCGGGUUCGAGUCCCGUACGGAACG: at most 0.5.
Regarding GUUCCGUUGGCGUGAUGGUAACGCGUCUCCCUCCUAAGGAGAAGACUGCGGGUUCGAGUCCCGUACGGAUCG, the yeast fitness was found to be 0.662.
With GUUCCGUUGGCGUGAUGGUAACGCGUCUCCCUCCUAAGGAGGAGAGUGCGGGUUCGGGUCCCGUACGGAACG, the yeast fitness is at most 0.5.
Under GUUCCGUUGGCGUGAUGGUAACGCGUCUCCCUCCUAAGGUGAAGACUGCGGGUUAGAGUCCCGUACGUAACG stands at most 0.5; under GUUCCGUUGGCGUGAUGGUAACGCGUCUCCCUCCUAAGGAGAAGACUGCGGGUUCGAGUCCCGUGCGGACCG, 0.755.
The same measure for GUUCCGUUGGCGUGAUGGUAACGGGUCUCCCUCCUAAGGAGAACACUGCGGGUUCGACUCCCGUACGUAACG: at most 0.5.
With GUUCCGUUGGCGUGAUGGUAACGUGUCUCCCUCCUAAGGAGAAGACUGCGGGUUAGAGUCCCCUACGGAACG, the yeast fitness is at most 0.5.
Under GUUCCGUUGGCGUGAUGGUAAAGCGUCUUCCUCCUAAGGAGAAGACUGCGGGUUCCACUCCCGUAUGGAACG stands at most 0.5; under GUUCCGUUGGCGUGAUGGUAACGCGUCUCCCUCCUAAGGAGAAGCCUGCGGGUUCGAAUCCCGUACGGAACG, 0.622; under GUUCCGUUGGCGUGAUGGUAACGAGUCUCCUUCCUAAGGUGAAGACUGCGGGUUCGAGUCCCGUACGGAACG, at most 0.5.
Under GUUCCGUUGGCGUGAUGGUAACGGGUCUCCUUCCUAAGGAGAAGACUGCGGGUUAGAGUCACGUACGGAACG stands at most 0.5; under GUUCCGUUGGCGUGAUGGUAACGCGUCUCCCUCCUUAGAAGAAGACUGCGGGUUCGAGUGCCGUACGGAACG, at most 0.5; under GUUCCGUUGGCGUGAUGGUAACGCGUCUCCCUCCUAAGGAGAAGACUGCGGGUUCGUGUCCCGUUCGGAACG, at most 0.5.
The same measure for GUUCCGUUGGCGUGAUGGUAACGCGUCUCCCUCCUAAGGAGAAGCCUGCGGGUUCGAGUCCCGUACGGAACG: 0.718; for GUUCCGUUGGCGUGAUGGUAACGCGUCUCCCUCCUAAGGUGAAGACUGCGGGUUCGAGUCCCGUCCGGAACG: 0.533.
Take GUUCCGUUGGCGUGAUGGUAACGCGUCUCCCUCCUGAGGAGAAGACUACGGGUUCGAGUCCCGUACGGAACG: the yeast fitness came out at 0.555.
The same measure for GUUCCGUUGGCGUGAUGGUAACGCGUCUCCCUCCUAAGGGGAAGAUUGCGGGUUCGAGUCCCGUACGGAACG: 0.57.
Under GUUCCGUUGGCGUGAUGGUAACGCGUCUCCCUCCUAAGGAGGAGACUGCGCGUUCGAGUCCCGUACGGAACG stands at most 0.5.
The same measure for GUUCCGUUGGCGUGAUGGUAACGCGUCUCCCUCCUAAGGAGAAGACUGCGGGUUCGGGUCCCGUACGCAACG: 0.616; for GUUCCGUUGGCGUGAUGGUAAGGCGUCUCCCUCCUAAGGAGAAGACUGCGGGUUCGAGUCCCGUACGGAUCG: 0.774; for GUUCCGUUGGCGUGAUGGUAAGGCGUCUCCCUCCGAAGGCGAAGACUGCGGGUUCGAGUCCCGUACGGAGCG: at most 0.5.
